Compound activity deposited in PubChem by several laboratories.
LEDGF integ inh: blockers of LEDGF/p75-dependent integrase strand transfer – biochemical, TR-FRET, high throughput, primary screen. HIV-1 integrase (with human LEDGF/p75). TR-FRET IN-LEDGF/p75 DNA integration, Eu/Cy5. inhibition, % at 3.7 µM. 0.64% of 370,000 active. AID 743269, 2014;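 active = inhibition above the screen-wide mean plus 3 SD, cut at about 13% in these data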;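 note: signal is the Cy5 over europium emission ratio at 671 and 618 nm; 0% = plate median of compound wells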
ARFGAP1 inhibitor: inhibitors of rat ARFGAP1 GAP activity, primary screen, biochemical, fluorescence polarization, GDP tracer | ADP-ribosylation factor GTPase-activating protein 1 (Rattus norvegicus), Q62848 | Arfgap1-stimulated ARF1 GTP hydrolysis, GDP FP detection | inhibition, % at 16.5 µM | 0.26% of 360,000 active;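 active = inhibition above a per-plate limit, mean inhibition of low control wells plus 3 SD, cut at about 25% in these data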;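 note: 0% = DMSO wells with enzyme and 100% = wells lacking Arfgap1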
Target sequence (Q62848 1-136 limits assumed): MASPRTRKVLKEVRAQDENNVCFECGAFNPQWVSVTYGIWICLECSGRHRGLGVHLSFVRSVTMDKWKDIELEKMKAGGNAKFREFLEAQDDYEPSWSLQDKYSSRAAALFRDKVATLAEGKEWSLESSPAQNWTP
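Material – truncated rat Arfgap1 GAP domain · Buffer or medium – HEPES-based buffer, pH 7.5 · Reagent – human ARF1(Δ1-17)-GTP substrate · Dosing – 16.5 µM single point, 1.26% DMSO · Schedule – GTP hydrolysis reaction 2 h at 25 °C · Technique – GDP detection by fluorescence polarization · Benchmarks – No-Arfgap1 wells (100%) versus DMSO full-reaction wells (0%) · Repeats – single replicate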
TDP2 inh: human TDP2 enzyme inhibitors, primary screen, biochemical, epi absorbance, recombinant enzyme. AID 720702, 2013. inhibition, % at 12.8 µM. 0.34% of 370,000 active. T5PNP hydrolysis, p-nitrophenol absorbance 415 nm. Tyrosyl-DNA phosphodiesterase 2 (Homo sapiens), O95551;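 active = inhibition above the mean of all tested compounds plus 3 SD, set per campaign, cut at about 25% in these data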;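 note: 0% = DMSO with enzyme and 100% = buffer with substrate but no TDP2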
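test system = human TDP2 enzyme | input = TDP2 enzyme at 120 nM final | medium = 50 mM Tris-HCl pH 7.5 with Mg2+, KCl, DTT, BSA | also added = T5PNP substrate, 5 mM | times = 2 h at 37 °C | technique = epi absorbance | benchmarks = high control without enzyme, low control DMSO plus TDP2 | replication = each compound tested once, singlicate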
ASAP1 GAP inh: inhibitors of human ASAP1 ArfGAP activity, primary screen, biochemical, fluorescence polarization | 0.19% of 360,000 active | ASAP1-stimulated ARF1 GTP hydrolysis, GDP FP detection | AID 624377, 2012 | inhibition, % at 16.5 µM; in the data active = inhibition above about 25%;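 note: 0% = vehicle with enzyme and substrate and 100% = no enzyme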
Casp6 inh: human caspase-6 inhibitors, primary screen, biochemical, VEID-R110 fluorescence, single point, set 2; P55212; purified caspase-6, Z-VEID-R110 cleavage fluorescence; inhibition, % at 12.5 µM; 0.53% of 350,000 active; AID 686996, 2013;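 active = mean inhibition across replicates at least about 35%, with every replicate also reaching that limit, limit read from the data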;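 note: 0% = median of neutral control wells and 100% = no fluorescence left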
Target sequence (P55212 24-179 limits assumed): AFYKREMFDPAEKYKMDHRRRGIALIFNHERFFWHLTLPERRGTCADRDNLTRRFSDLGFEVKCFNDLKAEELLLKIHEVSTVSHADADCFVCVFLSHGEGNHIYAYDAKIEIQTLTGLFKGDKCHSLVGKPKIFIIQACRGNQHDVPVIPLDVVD
Target sequence (P55212 194-293 limits assumed): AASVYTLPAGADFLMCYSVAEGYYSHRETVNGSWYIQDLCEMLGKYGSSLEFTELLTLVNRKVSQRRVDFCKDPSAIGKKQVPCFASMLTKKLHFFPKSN
* hit, by the source's call; · = not tested or not shown. Most compounds without a hit are left out; they make up all but 1.3% or so of the library.

SMILES	LEDGF integ inh	ARFGAP1 inhibitor	TDP2 inh	ASAP1 GAP inh	Casp6 inh
O=[N+]([O-])c1ccc(/C=C/c2ccncc2)cc1	3	10	-10	2	-2
CNC(=O)COC(=O)c1cc(-c2ccco2)nc2ccccc12	16*	-5	2	11	34
C=CCN1C(=O)C2(OCCO2)c2cc(C)ccc21	4	0	3	9	-3
Cc1csc(=O)n1CCC(=O)OCc1nnc(-c2ccc([N+](=O)[O-])cc2)o1	2	7	16	9	52*
COCCOC(=O)C1=C(C)NC(C)=C(C(=O)OCCOC)C1/C=C/c1ccccc1OC	1	3	15	-5	-1
C#CCN1C(=O)S/C(=C\c2ccc(-c3ccc(Cl)c(C(=O)O)c3)o2)C1=O	-3	5	-2	9	19
Cc1cc(C(=O)N/N=C2\CCCC(=O)C2)c(C)n1-c1ccccc1	-6	23	-1	-2	·
O=C(CN1C(=O)c2cccnc2Oc2ccc(Cl)cc21)NC1CCCCCC1	-2	7	-7	0	1
O=C(O)CCCNS(=O)(=O)c1ccc(F)cc1	1	2	-7	0	·
Cc1ccccc1C(=O)NCCn1cc(SCC(=O)NCC2CCCO2)c2ccccc21 (stereo unspecified)	1	3	6	-4	41*
Cc1nc2c(C)cccn2c(=O)c1NC(=O)COc1ccccc1	5	-6	7	-3	-7
COc1ccc(NC(=O)CN2C(=O)CSc3ncccc32)cc1	2	-4	6	3	-3
CNc1ccc(Br)cc(C(=O)/C=C/c2cc(OC)ccc2OC)c1=O	10	-6	-2	-1	·
COc1ccc(CCNC(=O)c2cc3cccc(OC)c3oc2=O)cc1OC	0	13	8	-13	44*
CN(CC(=O)Nc1ccccc1Cl)CC(=O)Nc1c(F)cccc1F	7	6	-7	11	-2
CN1CCN(C(=O)[C@@H]2[C@@H](CO)[C@@H]3Cn4c(cccc4=O)[C@@H]3N2Cc2ccccc2F)CC1	·	·	·	·	-3
Cc1nnc(N2C(=O)c3oc4ccccc4c(=O)c3C2c2ccco2)s1 (stereo unspecified)	0	9	9	-17	38*
CCS(=O)(=O)c1nc(S(=O)(=O)c2ccc(Cl)cc2)c(N2CCOCC2)s1	-2	-8	17	-9	38*
O=C(CN1C(=O)c2ccccc2C1=O)NCC(=O)OCC(=O)c1ccc(Br)cc1	-1	-2	-8	17	·
O=C(COC(=O)c1ccc([N+](=O)[O-])o1)Nc1ncc(Cl)cc1Cl	1	11	-2	1	61*
Cc1nnc(NC(=O)CSc2ccc(-c3ccco3)nn2)s1	5	-2	-6	6	35*
CNc1nc(N(C)C)nc(N(C)C)n1	0	13	3	-6	·
Cc1cc(/C=C2\SC(=O)NC2=O)c(C)n1-c1ccc(N2CCOCC2)cc1	-2	-5	-4	4	0
CCc1ccc(NC(=O)C(=O)NCC2CCCO2)cc1 (stereo unspecified)	2	0	14	11	1
CS(=O)(=O)C1=NSC2=NC(=O)/C(=C\c3cccn3-c3ccccc3Cl)C(=N)N21	3	-10	-4	3	41*
SMILES	LEDGF integ inh	ARFGAP1 inhibitor	TDP2 inh	ASAP1 GAP inh	Casp6 inh
CC(C1SC(=S)NC1=O)C1SC(=S)NC1=O (stereo unspecified)	-12	-2	12	-12	68*
O=C(COC(=O)c1ccc([N+](=O)[O-])o1)Nc1ccc(Br)cc1F	7	0	7	-2	38*
CC1CCCCC1NS(=O)(=O)c1ccc(S(=O)(=O)N2CCN(CCC#N)CC2)cc1 (stereo unspecified)	-3	-1	2	10	45*
O=C(OCC(=O)N1CCc2ccccc21)c1ccc([N+](=O)[O-])o1	16*	-4	-15	5	8
O=C(/C=C/c1ccco1)NC(=S)Nc1ccccc1O	9	4	1	-11	51*
CCC1C(=O)N=C(SCC(=O)Nc2cccc3ccccc23)NC1=O (stereo unspecified)	-1	5	3	1	·
CCCn1c(=O)c2sccc2n2c(CCCC(=O)NCc3ccco3)nnc12	6	-3	11	0	58*
CCOC(=O)CCC(=O)N(CCN(C(=O)CCC(=O)OCC)c1ccccc1)c1ccccc1	-1	6	11	-6	·
CCCNC(=O)C1(C)CCCN(C(=O)COc2ccc(C(C)(C)C)cc2)C1 (stereo unspecified)	0	0	6	10	1
COc1ccc(C2=CN(Cc3ccccc3)C(c3ccccc3)CC2=O)cc1 (stereo unspecified)	0	5	-5	-7	-3
Cc1ccc2nc(-c3ccc(SCC(=O)Nc4nnc(C)s4)nc3)[nH]c2c1	-2	6	11	-4	·
O=C(NCc1ccco1)C1Cc2ccccc2CN1S(=O)(=O)c1ccccc1F (stereo unspecified)	14*	3	-12	2	·
Cc1ccc([N+](=O)[O-])cc1NC(=O)C(C)N1CCCCC1 (stereo unspecified)	1	6	-8	4	40*
Cc1nn(CCCC(=O)Nc2cc(Oc3ccccc3)cc([N+](=O)[O-])c2)c(C)c1[N+](=O)[O-]	-4	15	-11	7	·
O=C(O)COn1c(-c2ccccc2)nc2ccc([N+](=O)[O-])cc21	9	11	2	6	43*
CC(C)(C)CC(C)(C)SSc1n[nH]c(=S)s1	4	-1	3	-20	37*
C[C@@H]1CN([C@@H](C)CO)C(=O)c2cc(/C=C/c3ccccc3)cnc2O[C@H]1CN(C)S(C)(=O)=O	·	·	·	·	0
COCC(=O)N1CCC(Oc2ccc(C(=O)NCc3cnc(C)cn3)cc2)CC1	-1	-1	3	7	·
COC(=O)/C(C#N)=C/c1c(Oc2cc(C)cc(C)c2)nc2c(C)cccn2c1=O	2	8	11	12	·
Cc1ccc(Nc2nc(N)nc(CN3CCC(C)CC3)n2)c(C)c1	2	-1	-4	-13	·
